Results: ChEMBL document CHEMBL2429863, “Cytotoxic deoxybenzoins and diphenylethylenes from Arundina graminifolia” (J Nat Prod, 2013)

Experiments:
Type in all cases: functional, cell-based
MCF7 = assay: Cytotoxicity against human MCF7 cells after 48 hrs by MTT assay; settings: MCF7, 48 h
In short: (§1)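 Tumor cells from ATCC, grown in RPMI1640 or DMEM with 10% FBS at 37 °C, 5% CO2. Adherent cells plated and allowed to attach 12 h; suspension cells seeded just before dosing at 1 × 10^5 cells/mL. Compounds at various concentrations in triplicate for 48 h; paclitaxel positive control. MTT added for 4 h at 37 °C, then lysis with 20% SDS–50% DMF; formazan read colorimetrically.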

PC-3 = assay: Cytotoxicity against human PC3 cells after 48 hrs by MTT assay; settings: PC-3, 48 h; in short: as §1
[1] = Cytotoxicity against human SH-SY5Y cells after 48 hrs by MTT assay; in short: as §1
A549 = assay: Cytotoxicity against human A549 cells after 48 hrs by MTT assay; settings: A549, 48 h; in short: as §1
NB-4 = assay: Cytotoxicity against human NB4 cells after 48 hrs by MTT assay; settings: NB-4, 48 h; in short: as §1

Structure (SMILES) | IC50 (MCF7) [µM] | IC50 (PC-3) [µM] | IC50 [1] [µM] | IC50 (A549) [µM] | IC50 (NB-4) [µM]
CC(=O)Oc1cc(CC(=O)c2ccccc2)cc2oc(C(C)C)cc(=O)c12 | > 10 | > 10 | > 10 | > 10 | > 10
COc1cc(/C=C/c2cc(O)cc(O)c2)cc(O)c1CCO | 5.3 | 2.2 | 4.5 | 6.5 | 3.3
CC1=CC(=O)c2c(O)cc(CC(=O)c3ccc(O)cc3)cc2OC1 | 5.4 | 3.4 | 1.8 | 2.2 | 7.6
CC(C)c1cc(=O)c2c(O)cc(CC(=O)c3ccccc3)cc2o1 | > 10 | > 10 | > 10 | > 10 | > 10
CC(=O)O[C@H]1C(=O)[C@@]2(C)[C@H]([C@H](OC(=O)c3ccccc3)[C@]3(O)C[C@H](OC(=O)[C@H](O)[C@@H](NC(=O)c4ccccc4)c4ccccc4)C(C)=C1C3(C)C)[C@]1(OC(C)=O)CO[C@@H]1C[C@@H]2O [PACLITAXEL] | – | – | 0.2 | – | –
COc1ccc(C(=O)Cc2cc(O)c3c(c2)OC(C)(C)CC3=O)cc1 | > 10 | > 10 | > 10 | > 10 | > 10
COc1ccc(C(=O)Cc2cc(OC)c3c(c2)OC(C)(C)CC3=O)cc1 | 8.5 | > 10 | > 10 | 6.4 | > 10
COc1ccc(C(=O)Cc2cc(O)c(C(=O)CCC(C)C)c(O)c2)cc1 | > 10 | > 10 | > 10 | > 10 | > 10
CC(C)CCC(=O)c1c(O)cc(CC(=O)c2ccccc2)cc1O | 5.5 | 6.8 | 3.2 | 5.2 | 2.1
COc1ccc(C(=O)Cc2cc(O)c3c(c2)OCC(C)=CC3=O)cc1 | > 10 | > 10 | > 10 | > 10 | > 10
COc1cc(/C=C/c2cc(O)c(CCO)c(O)c2)cc(OC)c1 | 5.9 | 8.7 | 6.2 | 5.5 | 4.8
OCCc1c(O)cc(/C=C/c2cc(O)cc(O)c2)cc1O | 6.4 | 5.6 | 7.8 | 8.1 | 5.5
